# Data taken from the RNAGym collection of RNA variant scans (doi:10.1126/science.aae0568).
# Variants at the floor of the assay were thinned out.
# B1: tRNA (parent)
# chain: GUUCCGUUGGCGUAAUGGUAACGCGUCUCCCUCCUAAGGAGAAGACUGCGGGUUCGAGUCCCGUACGGAACG
# Variants of: B1
# Experiment: yeast fitness relative to wild type (ratio to wild type); higher = fitter; tRNA-Arg(CCU), competitive growth, 37 C, YPD
# Procedure, shortened: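 Amplicons of the tRNA-Arg(CCU) gene were sequenced, 100-nucleotide paired-end, from the start population and from each end population of a pooled yeast competition. The competition, in six parallel replicates, lasted 24 hours in YPD at 37°C. Fitness relative to wild type was calculated from changes in genotype frequencies. Genotypes had to have ≥ 100 starting reads, and estimates < 0.5 were set to 0.5.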
row,Variant,yeast fitness
1,G6A G12A C33G U54A U59A G67A,≤ 0.5
2,G6A C30G C60G G68A,≤ 0.5
3,G6A C30U,0.742
4,G6A C30A,0.845
5,G6A C33G C34G C61A,0.548
6,G6A C11U C22U,0.566
7,G6A C46G G51A G52C C62G C66U,≤ 0.5
8,G6A C34G G52C A65U,≤ 0.5
9,G6A C11U U13C C27G A69C,0.541
10,G6A C60G G67A,0.53
11,G6A C11A C66A,≤ 0.5
12,G6A G17C C31A A36U C55G G63A,≤ 0.5
13,G6A A70U,0.958
14,G6A A70C,0.863
15,G6A A70G,0.928
16,G6A A37U,0.64
17,G6A G9A C11G C24G U32A G52C,≤ 0.5
18,G6A C22G C31U,0.771
19,G6A C29U A43C C46U,0.623
20,G6A G18C C22G C33G,≤ 0.5
21,G6A C27U A42U C62U,≤ 0.5
22,G6A C49U G63A,0.688
23,G6A C33A,0.686
24,G6A C24U A45C C61G,≤ 0.5

row,Variant,yeast fitness
1,G6A C22A C31U G68C,0.709
2,G6A G12A U54C C60G,≤ 0.5
3,G6A C31U,0.933
4,G6A C31A,0.819
5,G6A C31G,0.975
6,G6A A45G A69C,0.748
7,G6A C31G C49A G68C,0.536
8,G6A C24A U53C A57C A65U,≤ 0.5
9,G6A C31G G41A,≤ 0.5
10,G6A C22G A37G U47A A70C,≤ 0.5
11,G6A C31A G41A A45U G58C,≤ 0.5
12,G6A C22G G44C A70C,≤ 0.5
13,G6A C11U C22G U47A C60U,≤ 0.5
14,G6A C33A G58A A65C G67A,≤ 0.5
15,G6A C11U A40G,≤ 0.5
16,G6A C11A U54G,0.563
17,G6A C11U U13C A70G,≤ 0.5
18,G6A A37G U53G,≤ 0.5
19,G6A C24U G48C,0.618
20,G6A G12C,0.855
21,G6A G12C U16C A21U,0.532
22,G6A C24U C61G C66U,0.724
23,G6A A42C G48A C62U,0.698
24,G6A G25A U59C,≤ 0.5

row,Variant,yeast fitness
1,G6A G17C C31G G50U U53A,0.559
2,G6A C22U C33U A36U A43C C60U C61G A70G,≤ 0.5
3,G6A C24U A42U U53G G68C,≤ 0.5
4,G6A G17C A37C,0.634
5,G6A C34U U64A,≤ 0.5
6,G6A G17C G51A,≤ 0.5
7,G6A G23A U47A G58C,≤ 0.5
8,G6A C30G A57C G58C,≤ 0.5
9,G6A G23C C49G U53G A57G,0.567
10,G6A C27G A36U C46U G67A,≤ 0.5
11,G6A G12A G41A A65U,0.547
12,G6A C11G U35A A37U U53A A65G,≤ 0.5
13,G6A G10A,0.859
14,G6A C46U G50A C61G,≤ 0.5
15,G6A G10C C24U C34U A36U C46A,≤ 0.5
16,G6A A45U C49U,0.564
17,G6A A43U C46A,0.649
18,G6A C31A U47C G67A,≤ 0.5
19,G6A C22U,0.757
20,G6A G12C C34U A70U,0.671
21,G6A C66G,0.683
22,G6A C66A,0.879
23,G6A G23C C30G G39C,≤ 0.5
24,G6A C24U C61G C66U A69U,0.568

row,Variant,yeast fitness
1,G6A C11A A36C C61G C62A A69C,≤ 0.5
2,G6A C11A G52U,≤ 0.5
3,G6A A43G A69U,0.716
4,G6A G17C G18C A45G,≤ 0.5
5,G6A A42C C62A,0.97
6,G6A G18C A37C C60A U64A,≤ 0.5
7,G6A C22G U35C C55G,≤ 0.5
8,G6A C31A U47G C62A,≤ 0.5
9,G6A C33U C34U C62G,≤ 0.5
10,G6A C31U A43U C55A,≤ 0.5
11,G6A C34A A37C A40U,≤ 0.5
12,G6A G9C A21G,0.537
13,G6A G9C U19C C24U U54C,≤ 0.5
14,G6A C11U U13C C27G,0.507
15,G6A G18U C24A U32A G38A A43G A45U G52A,0.641
16,G6A C27G A65C,0.562
17,G6A A45G A65U,0.771
18,G6A C33G C34G G41A G58C A70C,0.519
19,G6A C22U C49A,≤ 0.5
20,G6A C31G C55U,0.537
21,G6A G10C U54C,≤ 0.5
22,G6A C29G C30A U64G A69C,≤ 0.5
23,G6A G38A G56A,0.679
24,G6A C24G U35A G48C,0.54

row,Variant,yeast fitness
1,G6A G18A C30U C55G,≤ 0.5
2,G6A A45U G51A,≤ 0.5
3,G6A C49G C61U A69G,≤ 0.5
4,G6A A37U C62G,≤ 0.5
5,G6A C11U A70C,0.578
6,G6A C34G A37G U64C,≤ 0.5
7,G6A C22G U47A G67U A70C,≤ 0.5
8,G6A C30U U35A A37G G38C U47A,≤ 0.5
9,G6A G25A A40C A57C C61A G67A,≤ 0.5
10,G6A G17C U35A G39A C55G C60U G67C,≤ 0.5
11,G6A G10C C34U C46U,≤ 0.5
12,G6A C27G A36C A42C A69C,≤ 0.5
13,G6A C22U A42C G52A G56C,≤ 0.5
14,G6A C11A C46A A57G,≤ 0.5
15,G6A C55A G67A,0.534
16,G6A G9C A42U,≤ 0.5
17,G6A G25C C33U G48A G63A,≤ 0.5
18,G6A G10C C34U G52C,≤ 0.5
19,G6A C31U C46A A57U C60U,≤ 0.5
20,G6A G10A C60G,≤ 0.5
21,G6A G10A C22G G25C,≤ 0.5
22,G6A C29A C30G C61U A70G,≤ 0.5
23,G6A C29U C33G G67A,≤ 0.5
24,G6A C27A C60A U64A,≤ 0.5

row,Variant,yeast fitness
1,G6A G23C C61U,≤ 0.5
2,G6A C34G C62U G68A,≤ 0.5
3,G6A C27G A42C,≤ 0.5
4,G6A A45U,0.942
5,G6A C34U A65C,0.54
6,G6A G23A A42G C46U C55G,0.522
7,G6A G9C C11G C34U G68A,0.574
8,G6A A45C C46G C66U,≤ 0.5
9,G6A G38C C66U,0.532
10,G6A G9U C11U A70C,0.533
11,G6A G17A C31A C33G G38A,≤ 0.5
12,G6A A42G U64C,0.629
13,G6A A57U A65C A70C,0.534
14,G6A G18A A36C U47G,≤ 0.5
15,G6A G9C C11G G48C U59A,≤ 0.5
16,G6A C29U A43C C46U C49U G56C,≤ 0.5
17,G6A G17A U19G,0.512
18,G6A G9C C11G C27U C34U G68A,≤ 0.5
19,G6A A43U,0.747
20,G6A A43C,0.779
21,G6A G12A A15C C24A,≤ 0.5
22,G6A G9C G44C G67A,0.649
23,G6A G9C C11G C34U,≤ 0.5
24,G6A G12C U16A,0.799

row,Variant,yeast fitness
1,G6A G10A G18A C27G A37G G38A,≤ 0.5
2,G6A G25C A65U,0.663
3,G6A G17C,0.744
4,G6A G17A,0.633
5,G6A C34A A40U G52A A65U A70C,≤ 0.5
6,G6A G25A C34A G58A,≤ 0.5
7,G6A C11G U35A A37U,≤ 0.5
8,G6A G10C A15U C61A,≤ 0.5
9,G6A G9C,0.81
10,G6A C31G A43C C49A U54C,≤ 0.5
11,G6A C60U,0.675
12,G6A C60G,0.601
13,G6A C30U C33U C46U,≤ 0.5
14,G6A C22G A42C C62U,≤ 0.5
15,G6A C24U C61G C66U A70G,≤ 0.5
16,G6A C30U C49A,≤ 0.5
17,G6A C31A G68A,≤ 0.5
18,G6A A45U A57C,≤ 0.5
19,G6A A43U U53C A57C A65U,≤ 0.5
20,G6A C24U C61A,≤ 0.5
21,G6A A37U G56A A65C,0.56
22,G6A G38A A40C G56A C60U C61G,≤ 0.5
23,G6A G18C A37C C62A,0.604
